High-throughput results deposited in PubChem BioAssay by several laboratories.
SENP1 FRET inh = human SENP1 catalytic domain inhibitors, primary screen, biochemical, FRET, uHTS; Sentrin-specific protease 1 (Homo sapiens), Q9P0U3; recombinant SENP1 catalytic domain, CyPet-SUMO1-YPet FRET cleavage; inhibition, % at 10 µM; 360,000 compounds, 0.21% hits; AID 624204, 2012;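 active means inhibition at least 30% at 10 µM, raw YFP signal under a set limit, fluorescence ratio 0.5 to 1.5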;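 further: 0% = enzyme with DMSO and 100% = no enzyme wells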
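Test system: hSENP1 catalytic domain, recombinant; Amount: 20 pM final SENP1 enzyme; Medium: Tris pH 8 buffer plus EDTA, NaCl, BME, BSA, NP40, catalase; Schedule: 50 min enzyme reaction, room temperature, light-protected; Technique: FRET fluorescence in CFP and YFP emission channels; Controls: no-enzyme wells low, DMSO-plus-enzyme wells high control.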
HNF4A DNA FP = change in binding of human HNF4A to DNA, primary screen, biochemical, fluorescence polarization, FITC-DNA; activity change, % at 10 µM; Hepatocyte nuclear factor 4-alpha (Homo sapiens), P41235; 1 h; 360,000 compounds, 0.3% hits; in the data active means activity change above about 30%, passing the limit was not always enough
Rpn11 inh = Rpn11 (PSMD14) deubiquitinase inhibitors, primary screen, biochemical, fluorescence polarization, uHTS | 26S proteasome non-ATPase regulatory subunit 14 (Homo sapiens), O00487 | human 26S proteasome, Ub4-pepOG fluorescence polarization; 20S core pre-blocked with epoxomicin | calls only at 20 µM | 360,000 compounds, 0.59% hits | AID 588493, 2011;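 active means inhibition at 20 µM, scaled to each plate's controls, above about 33%, limit read from the data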
CSN inh = inhibitors of CSN-mediated cullin deneddylation, primary screen, biochemical, fluorescence polarization, uHTS; COP9 signalosome complex subunit 5 (Homo sapiens), Q92905; Purified CSN, SCF-Nedd8-OG deneddylation; inhibition, % at 12.5 µM; 360,000 compounds, 0.38% hits; AID 651999, 2013;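 active means pattern-corrected inhibition above about 35%, with an unprinted fluorescence ratio check between 0.5 and 1.5, limit read from the data, passing the limit was not always enough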;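 further: 0% = enzyme with substrate and 100% = substrate without enzyme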
Target sequence (Q92905 whole entry, looked up, one chain of several): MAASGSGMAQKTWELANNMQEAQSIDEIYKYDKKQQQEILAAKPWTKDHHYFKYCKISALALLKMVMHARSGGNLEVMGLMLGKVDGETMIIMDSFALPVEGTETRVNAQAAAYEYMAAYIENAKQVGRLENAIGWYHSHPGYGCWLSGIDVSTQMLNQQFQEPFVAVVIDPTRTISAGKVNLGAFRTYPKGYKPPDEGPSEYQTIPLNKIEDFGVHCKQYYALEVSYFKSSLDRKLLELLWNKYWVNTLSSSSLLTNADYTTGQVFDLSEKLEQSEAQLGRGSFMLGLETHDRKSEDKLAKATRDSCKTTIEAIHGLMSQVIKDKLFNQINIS
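Detection – fluorescence polarization · System – HEK293T-derived human Csn5 enzyme · Controls – substrate-only high control, full reaction low control · Timing – 90 min, room temperature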
SUMO HTRF inh = inhibitors of in vitro SUMOylation cascade, primary screen, biochemical, HTRF, uHTS | HTRF SUMOylation assay, SAE1/SAE2 + UBC9 | inhibition, % at 35 µM | SUMO-conjugating enzyme UBC9 (Homo sapiens), P63279 | 290,000 compounds, 0.36% hits; in the data active means inhibition above about 50%, passing the limit was not always enough
Target sequence (P63279 whole entry, looked up): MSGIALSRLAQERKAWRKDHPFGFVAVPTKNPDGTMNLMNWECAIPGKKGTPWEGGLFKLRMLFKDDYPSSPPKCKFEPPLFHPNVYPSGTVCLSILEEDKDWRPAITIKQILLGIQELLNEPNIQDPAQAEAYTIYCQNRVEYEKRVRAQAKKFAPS
TPT1 inhibitor = Candida albicans TPT1 enzyme inhibitors, primary screen, biochemical, fluorescence polarization | 300,000 compounds, 0.81% hits | tRNA 2'-phosphotransferase TPT1 (Candida albicans SC5314) | recombinant caTPT1, FP RNA substrate dephosphorylation | inhibition, % at 5 µM;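 active means inhibition above the mean of all tested compounds plus 3 SD, set per screening campaign, cut at about 24% in these data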;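 further: plate controls were DMSO alone for no effect and ferristatin control at 100 nM for full effect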
caTPT1 confirm = Candida albicans TPT1 inhibitors, confirmation, biochemical, fluorescence polarization, triplicate. shares compounds with TPT1 inhibitor. recombinant caTPT1, RNase T1 coupled. inhibition, % at 5 µM. 2,400 compounds, 74% hits;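 active means inhibition above the primary screen limit, the mean inhibition of all tested compounds plus 3 SD, cut at about 25% in these data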
RNase T1 counter = RNase T1 inhibitors, counter-screen for TPT1 inhibitor project, biochemical, fluorescence polarization | 2,400 compounds, 83% hits | RNase T1 cleavage, 1536-well | inhibition, % at 5 µM | shares compounds with TPT1 inhibitor | AID 2153, 2009;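 active means inhibition above the solvent-only control well mean plus 3 SD, limit set per screening run, cut at about 23% in these data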;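 further: plate controls were DMSO wells with enzyme for no effect and wells without RNase T1 for full effect; inhibitors block cleavage so intact labeled substrate keeps polarization high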
Target sequence (P00651 whole entry, looked up): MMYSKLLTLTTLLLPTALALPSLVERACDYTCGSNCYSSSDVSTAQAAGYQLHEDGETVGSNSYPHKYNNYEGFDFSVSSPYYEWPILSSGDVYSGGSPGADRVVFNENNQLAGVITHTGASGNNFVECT
* = called active by the depositor; i = inactive; · = no result given; ! = repeats disagree. Shown are actives, neighbours in structure and some others; about 1.8% of the full set was active somewhere.

SMILES | SENP1 FRET inh | HNF4A DNA FP | Rpn11 inh | CSN inh | SUMO HTRF inh | TPT1 inhibitor | caTPT1 confirm | RNase T1 counter
Cc1c(NC(=O)/C(C#N)=C/c2ccccc2)c(=O)n(-c2ccccc2)n1C | 3 | -1 | i | 4 | 20 | 2 | · | ·
CSc1nc(=O)n(-c2ccccc2)c(C)c1C(C)=O | 1 | 5 | i | -2 | 5 | -2 | · | ·
O=C(C1=C[C@H](c2ccc3c(c2)OCO3)C[C@H](OCc2ccc(CO)cc2)O1)N1CCOCC1 | 0 | 4 | i | 3 | 17 | -1 | · | ·
Cc1cccc(NC(=O)c2ccc([N+](=O)[O-])s2)c1C | -1 | -4 | i | -5 | 8 | 1 | · | ·
Cc1ccc(-c2nc(CN3CCCCC3c3cccc(F)c3)c(C)o2)o1 (stereo not given) | -34 | 19 | i | 9 | 2 | 33* | 23 | 30*
COc1ccccc1N1C(=O)S/C(=C\c2cccs2)C1=O | 0 | 3 | i | 0 | 4 | -1 | · | ·
CCN(CC)S(=O)(=O)c1cccc(NC(=O)COC(=O)c2cc(C)oc2C)c1 | 2 | 2 | i | 0 | 3 | -10 | · | ·
CN(Cc1ccccc1)c1cc2c(c3c1ccn3C)C1CCC2O1 (stereo not given) | -19 | 3 | i | 3 | · | · | · | ·
CCOc1ccccc1N1CCN(c2nc(N)c(C#N)c(CC#N)c2C#N)CC1 | -10 | 8 | i | 18 | 18 | 28* | 30* | 42*
C=CCn1cc(Cl)c(=O)n(CC=C)c1=O | 1 | -1 | i | -6 | 20 | 1 | · | ·
CN(C)c1ccc(/C=C/c2nc3ccccc3c(=O)n2-c2ccc(C(=O)O)cc2)cc1 | -23 | 151 | · | -76 | 33 | 144* | 159* | 143*
CC(C)COP(=O)(CNC(=O)CN1C(=O)c2ccccc2S1(=O)=O)OCC(C)C | 0 | 3 | i | -7 | -10 | -3 | · | ·
CC(C)N1CCc2c(sc(NC(=O)c3ccc(S(=O)(=O)N4CCOCC4)cc3)c2C#N)C1 | -43 | 98 | · | 26 | 21 | 127* | 156* | 147*
CNc1ccc(Br)cc(C(=O)/C=C/c2ccc(OC)cc2)c1=O | -6 | -5 | i | 24 | 26 | 53* | 36* | 46*
COc1ccc(OC)c2sc(N3CCN(C(=O)c4ccc5ncsc5c4)CC3)nc12 | 1 | 3 | i | 1 | · | 3 | · | ·
O=C(C[n+]1cccc2ccccc21)c1ccc([N+](=O)[O-])cc1 | 2 | 3 | i | -1 | 12 | 32* | 9 | 10
CCC1CCCCN1CCCNC(=O)CNC(=O)Cn1ccc2ccccc2c1=O (stereo not given) | -14 | 0 | i | -1 | 12 | 37* | 7 | 6
Cc1ccc(C)c(N2CCN(S(=O)(=O)c3c(C)noc3/C=C/N(C)C)CC2)c1 | 1 | 2 | i | 5 | 7 | 29* | 7 | 9
CCc1nnc(NS(=O)(=O)c2ccc(NS(=O)(=O)c3ccccc3[N+](=O)[O-])cc2)s1 | 0 | 2 | i | -4 | -5 | 0 | · | ·
Cc1cccnc1NC(=O)c1cccc(NC(=O)CC2SC(N3CCCCC3)=NC2=O)c1 (stereo not given) | 1 | 5 | i | -3 | · | · | · | ·
Cc1ccccc1-n1c(O)c(/C=C/C=Nc2ccccc2)c(=O)[nH]c1=O | -26 | 171 | · | 31 | 5 | 154* | 168* | 157*
CCSc1ccc([C@@H]2[C@H]3C(=O)N(CC)C(=O)[C@H]3[C@]3(C(=O)OC)CCCCN23)cc1 | -48 | 11 | i | 6 | · | 24* | 39* | 49*
COc1ccccc1NC(=O)/C(C#N)=C/c1cc([N+](=O)[O-])ccc1N1CCCC1 | -25 | -105 | i | -77 | 26 | 38* | 74* | 85*
CCN1CCS/C1=C\C=C\C1=[N+](CC)CCS1 | -26 | 13 | i | 4 | -9 | · | · | ·
O=C(CSc1nnc2ccc(-c3ccncc3)nn12)c1cccs1 | -18 | 4 | i | 2 | 22 | 4 | · | ·
SMILES | SENP1 FRET inh | HNF4A DNA FP | Rpn11 inh | CSN inh | SUMO HTRF inh | TPT1 inhibitor | caTPT1 confirm | RNase T1 counter
Oc1ccc2ccccc2c1C=Nc1ccc(N2CCOCC2)cc1 | · | · | · | · | 5 | 76* | 67* | 86*
COc1ccc2nccc(C(N)=O)c2c1 | 0 | 5 | i | 2 | 17 | 0 | · | ·
Cc1cc[n+](-c2[nH]c(=O)sc2/C=N/N=C(\[O-])c2ccncc2)cc1C | 2 | 1 | i | 1 | -1 | -3 | · | ·
COc1cc(NC(=O)C2=C(N3CCOCC3)/C(=C\c3ccc(N(C)C)cc3)CCC2)cc(OC)c1OC | -32 | 6 | i | -2 | -7 | 32* | 21 | 26*
CC(C)N1CCc2c(sc(NC(=S)NC(=O)c3ccccc3)c2C#N)C1 | -29 | 44* | · | 40* | 19 | 94* | 81* | 86*
O=C(Nc1cc(S(=O)(=O)Nc2ccc(Cl)cc2)ccc1O)c1ccc(S(=O)(=O)N2CCCCCC2)cc1 | 3 | -12 | i | 29 | 2 | 0 | · | ·
CC(NC(=O)C1CCN(S(=O)(=O)N2CCC3(CC2)OCCO3)CC1)c1ccccc1 (stereo not given) | 2 | 0 | i | -2 | 15 | 2 | · | ·
O=C(Nc1cccn(Cc2c(F)cccc2Cl)c1=O)NC1CCCCC1 | -4 | -2 | i | 10 | 37 | 0 | · | ·
O/N=C/c1ccc2ccccc2n1 | 2 | -1 | i | 4 | 31 | 0 | · | ·
CCN1CCN(c2cc(N3CCN(C(=O)c4ccco4)CC3)c3c4c(onc24)-c2ccccc2C3=O)CC1 | 11 | 0 | i | -11 | -27 | 40* | 43* | 12
CN1CCc2c(sc3c2C(=O)NC(c2ccccc2)N3)C1 (stereo not given) | -25 | -1 | i | 6 | 9 | 27* | 31* | 45*
Cc1ccc(C2C3=C(CCCC3=O)OC3=C2C(=O)CCC3)cc1 | -1 | 1 | i | 4 | 12 | 54* | 8 | 10
CC(=O)c1cc(NC(=O)c2cccc(C(F)(F)F)c2)c(=O)oc1/C=C/N(C)C | -20 | 129 | · | 50 | 3 | 117* | 122* | 128*
CCN(CC)CC(=O)Nc1nc(-c2ccc(Cl)cc2)cs1 | -1 | 3 | i | 1 | 20 | 41* | 0 | 4
